Laboratory results: article PMC12491069 (Bioorganic & medicinal chemistry letters, 2025)
Like-named read-outs stand apart in the source and are kept apart here.

What was measured:
Assay type in all cases: cell-based
[1] = test system: HeLa; assay: MTT cytotoxicity assay, HeLa; conditions: read-out: IC50 HeLa
In short: (§1)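 MTT viability assay run in parallel on MCF-7, HeLa and non-cancerous HUVEC cells. Test concentrations: benzimidazole derivatives at 50–250 μM and benzothiazole derivatives at 5–100 μM. IC50 derived from the MTT read-out.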

[2] = test system: MCF-7; assay: MTT cytotoxicity assay, MCF-7
In short: as §1

[3] = test system: HUVEC; assay: MTT cytotoxicity assay, HUVEC; conditions: read-out: IC50 HUVEC
In short: as §1

[4] = read-out: IC50 MCF-7, MTT, MCF-7 cells

COc1cccc2c1C(=O)c1c(O)c3c(c(O)c1C2=O)C[C@@](O)(C(=O)CO)C[C@@H]3O[C@H]1C[C@H](N)[C@H](O)[C@H](C)O1 [Doxorubicin]
IC50 ([1]; Homo sapiens, HeLa): 1.45 ± 0.15 µM | IC50 ([2]; Homo sapiens, MCF7, read-out: IC50 MCF-7): 17.44 ± 0.04 µM | IC50 ([3]; Homo sapiens, HUVEC): 93 ± 0.54 µM

N#Cc1ccc(COC[C@H]2O[C@@H](n3c(NCc4ccc(Cl)c(Cl)c4)nc4c(N)ncnc43)[C@H](O)[C@@H]2O)cc1 [VER-155008]
IC50 ([1]; MTT, HeLa cells): 55.26 ± 0.25 µM | IC50 [2, 4]: 23.9 ± 1.09 µM | IC50 ([3]; MTT, non-cancerous HUVEC line): 150 ± 2.23 µM

Nc1c(C(=O)Nc2ccc(F)cc2)sc2nc(-c3cccs3)cc(C(F)(F)F)c12 [FDI-6]
IC50 ([1]; MTT, HeLa cells): 18.9 ± 0.89 µM | IC50 [2, 4]: 25.8 ± 2.41 µM | IC50 ([3]; MTT, non-cancerous HUVEC line): 240.3 ± 1.14 µM
